For 4 compounds, EC50, IC50 and CC50 results are on record in ChEMBL document CHEMBL1126119, “3',3'-Difluoro-3'-deoxythymidine: comparison of anti-HIV activity to 3'-fluoro-3'-deoxythymidine” (J Med Chem, 1992).

Experiment [1] deals with MT4. In words: Concentration required to affect a 50% reduction in the cytopathic effect of HIV for MT-4 cells. It counts as functional. The following applies: Homo sapiens, read-out: ED50 (the source's name). The procedure, abridged:
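HIV-infected MT4 cell cultures were used. ED50 is the dose that gives a 50% reduction in the HIV-induced cytopathic effect.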

The target in experiment [2] is Human immunodeficiency virus type 1 reverse transcriptase (Human immunodeficiency virus 1, UniProt Q72547). Nature of the experiment: Concentration required to inhibit HIV reverse transcriptase.
Experiment [3] has as its system MT4. Nature of the experiment: Concentration required to reduce the number of viable cells in the untreated MT-4 cell culture. It counts as functional. The following applies: Homo sapiens, read-out: CD50 (the source's name). The procedure, abridged: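 Uninfected, untreated MT4 cell cultures were used. CD50 is the cytotoxic dose that reduces the number of viable cells by 50%.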

As to `Cc1cn([C@H]2CC(F)(F)[C@@H](CO)O2)c(=O)[nH]c1=O`, the EC50 with MT4 [1] came to 38.6 µM. Further, half-maximal inhibition in experiment [2] (IC50) required 8800 nM. The CC50 in the experiment with MT4 [3] amounted to 48.4 µM.
For `Cc1cn([C@H]2C[C@H](N=[N+]=[N-])[C@@H](CO)O2)c(=O)[nH]c1=O` [ZIDOVUDINE], in that order: 0.004 µM, 40 nM and 20 µM.
The corresponding values for `Cc1cn([C@H]2C[C@H](F)[C@@H](CO)O2)c(=O)[nH]c1=O` [ALOVUDINE] are 0.001 µM, less than 50 nM and 0.197 µM.
The corresponding values for `Cc1cn([C@H]2CC[C@@H](CO)O2)c(=O)[nH]c1=O` are 6 µM, less than 50 nM and greater than 625 µM.
